Published values pooled from the literature.
Each line is one published result; the experiments were not run side by side.
Observed: cell growth or viability

For `CCCCCCn1c(-c2cccc(Cl)c2)n[nH]c1=S`, the viability was 75% (HepG2; resazurin; 100 µM, 24 h).
With `CCOP(=O)(OCC)[C@@H]1C[C@@H](n2cc(-c3ccc(F)cc3F)nn2)ON1C` (racemic) the CC50 was no less than 250 µM (human T-lymphocyte; 72 h).
For `NC1CCC(CC2CCC(NC(=O)c3cc4[nH]ccc4cc3Cl)CC2)CC1` (stereo not drawn), the viability was less than 50% (HEK-293T; 100 µM, 24 h).
The viability of `COc1ccc2c(c1)c1c(n2CO)CN2CCc3cc(OC)c(OCc4ccc(F)cc4)cc3C2C1` (stereo not drawn) is reported as 104% (HepG2; 10 µM, 24 h).
With `CCOP(=O)(OCC)[C@@H]1C[C@H](n2cc(Cn3ccc(=O)[nH]c3=O)nn2)ON1C` (racemic) the CC50 was greater than 250 µM (human T-lymphocyte; 72 h).
The viability of `N[C@@H](CC(=O)N1CCN(C(c2ccc(F)cc2)c2ccc(F)cc2)CC1)C(=O)N1Cc2ccccc2C1` is reported as 41% (HEK-293T; ATP luminescence; 60 µM).
`CCOP(=O)(OCC)[C@@H]1C[C@@H](n2cc(Cn3cc(C)c(=O)[nH]c3=O)nn2)ON1C` (racemic) gave a CC50 of greater than 250 µM (human T-lymphocyte; 72 h).
The CC50 of `COc1cc2c(cc1O)[C@@H](Cc1ccc(O)cc1)[N+](C)(C)CC2` is reported as greater than 318 µM (Huh-7; MTT).
`O=C(NCCc1c[nH]c2ccc(F)cc12)c1cc2[nH]ccc2cc1Cl` gave a viability of less than 50% (HEK-293T; 100 µM, 24 h).
With `COc1ccc(CCN2CCC(Nc3nc4ccccc4n3Cc3ccc(F)cc3)CC2)cc1` the viability was 20% (HepG2; resazurin; 50 µM, 24 h).
The viability of `CC[C@@H](C)[C@H](N)C(=O)N1Cc2ccccc2C1` is reported as 73% (HEK-293T; ATP luminescence; 60 µM).
`COc1cc2c(cc1OCc1ccccc1F)C1Cc3c(n(CO)c4ccccc34)CN1CC2` (stereo not drawn) has a viability of 83.6% (HepG2; 20 µM, 24 h).
